# The list is not random: actives were taken first. Their share in the collection is about 1.2%.
# HKDC1 inhibitor: HKDC1 (human) hexokinase inhibition; AID 493160; inhibition, % at 20 µM; 0.16% of 340,000 active; recombinant HKDC1, G6PDH/diaphorase resazurin coupled fluorescence;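 active means inhibition above about 35% when tested at 20 µM, limit read from the data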;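 further: plate controls were DMSO wells with enzyme for no effect and DMSO wells lacking enzyme for full effect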
# Target sequence (Q2TB90 whole entry, looked up): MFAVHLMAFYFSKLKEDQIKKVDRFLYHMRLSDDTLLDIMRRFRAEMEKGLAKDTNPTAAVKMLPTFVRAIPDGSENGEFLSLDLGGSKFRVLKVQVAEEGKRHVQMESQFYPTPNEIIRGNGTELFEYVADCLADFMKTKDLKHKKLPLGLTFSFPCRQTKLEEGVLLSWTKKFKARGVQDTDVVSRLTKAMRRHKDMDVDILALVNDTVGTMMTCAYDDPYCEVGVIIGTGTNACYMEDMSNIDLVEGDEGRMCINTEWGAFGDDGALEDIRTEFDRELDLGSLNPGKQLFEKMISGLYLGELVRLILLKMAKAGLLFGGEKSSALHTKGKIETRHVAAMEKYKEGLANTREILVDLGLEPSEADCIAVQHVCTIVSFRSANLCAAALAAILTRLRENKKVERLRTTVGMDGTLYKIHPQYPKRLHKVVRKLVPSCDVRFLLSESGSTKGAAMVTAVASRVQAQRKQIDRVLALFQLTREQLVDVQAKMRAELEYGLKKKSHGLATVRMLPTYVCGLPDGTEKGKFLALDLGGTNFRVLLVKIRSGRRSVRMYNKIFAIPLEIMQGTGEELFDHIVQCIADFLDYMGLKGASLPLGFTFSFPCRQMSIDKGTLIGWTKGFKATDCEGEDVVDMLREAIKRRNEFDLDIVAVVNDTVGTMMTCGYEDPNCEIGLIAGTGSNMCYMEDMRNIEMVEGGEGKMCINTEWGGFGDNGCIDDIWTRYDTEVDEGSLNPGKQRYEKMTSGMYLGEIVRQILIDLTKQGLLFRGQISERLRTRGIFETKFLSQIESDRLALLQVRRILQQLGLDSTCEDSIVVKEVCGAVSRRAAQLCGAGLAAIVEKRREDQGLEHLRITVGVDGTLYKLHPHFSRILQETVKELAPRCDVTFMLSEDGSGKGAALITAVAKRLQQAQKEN
#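 test system = in-house recombinant HK5 (HKDC1) enzyme | amount = HKDC1 at 5 µg/mL | control set = DMSO-enzyme wells negative, buffer-substituted wells positive | compound = one dose of 20 µM, 1% DMSO | schedule = reaction time 90 min, room temperature, protected from light | technique = resorufin fluorescence at 613 nm | reagent = glucose with 1 mM ATP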
# Tb hexokinase: T. brucei hexokinase 1 inhibition. recombinant TbHK1, G6PDH-coupled NADH A340. inhibition, % at 10 µM. 0.11% of 220,000 active;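 active means inhibition of 50% or more in the single-dose primary screen; inactive means inhibition below 50%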
# Diaphorase inh: diaphorase inhibition or chemical oxidation counter-screen; AID 1217; inhibition, % at 20 µM; diaphorase resazurin-to-resorufin fluorescence, NADH, 16 min; bacterial (C. kluyveri) enzyme, not human; 0.69% of 190,000 active;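 active means primary screen inhibition at 20 µM above a set limit, cut at about 50% in these data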;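 further: plate controls were DMSO with full reaction for no effect and wells lacking NADH for full effect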
#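 controls = No-NADH positive control and DMSO neutral control | system = Clostridium kluyveri diaphorase enzyme | timing = reaction incubation of 16 min at room temperature | signal = resorufin fluorescence 544/590 nm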
# G6PDH CS: inhibits Leuconostoc G6PDH, flagging false hits in G6PDH-based assays; Purified L. mesenteroides G6PDH, diaphorase/resazurin coupled fluorescence, 45 min; 0.12% of 200,000 active; inhibition, % at 5 µM; AID 1020; in the data active means inhibition above about 50%
# PfG6PD inh: PfG6PD (Plasmodium falciparum) enzyme inhibition; PfGluPho enzyme, NADPH resazurin-diaphorase fluorescence; inhibition, % at 20 µM; 0.78% of 350,000 active; AID 504690;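 active means inhibition reaching at least a set limit at 20 µM in the primary screen, cut at about 59% in these data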;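 further: 0% = DMSO wells with substrate and 100% = DMSO wells lacking glucose-6-phosphate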
# * hit, by the source's call; nt = no result shown.
SMILES,HKDC1 inhibitor,Tb hexokinase,Diaphorase inh,G6PDH CS,PfG6PD inh
Cc1ccc2[nH]c(=O)c3cc(C(=O)N(CCCOC(C)C)Cc4ccco4)sc3c2c1,5,-28,44,-3,17
O=C(Nc1ccccn1)C(c1ccccc1)c1ccccc1,nt,nt,nt,nt,-14
Cc1ccc(C(=O)O)cc1NCc1ccncc1,-2,nt,nt,nt,-5
O=C(CCn1c(=O)oc2ccccc21)N(Cc1ccccc1)c1ccccc1,3,-8,69*,7,-8
CCCCNC(=O)C(=O)N/N=C/c1cccc(Br)c1,-8,35,2,-6,0
COc1cccc(NC(=O)CN(C)C(=O)c2ccccc2-c2nc3ccccc3s2)c1,3,nt,nt,nt,-10
C=C1C(=O)C=C2CN(C(=O)c3ccccc3)[C@@](Cc3ccc(F)cc3)(C(=O)OC)[C@@H]12,18,-3,6,10,72*
CSCC[C@H](NC(=O)OC(C)(C)C)c1nnc(SCC(=O)Nc2c(C)cccc2C)o1,3,51*,15,2,-13
CCCCN(C(=O)CC1CCCCC1)c1c(N)n(CCCC)c(=O)[nH]c1=O,nt,nt,nt,nt,-9
O=C(O)c1cc(C(=O)O)cc(-c2ccc(/C=c3/sc4nc5ccccc5n4c3=O)o2)c1,24,39,98*,-1,35
O=C(Nc1ccc2c(c1)CN(C(=O)Nc1ccc(F)cc1)CC2)c1ccccn1,nt,nt,nt,nt,1
O=[N+]([O-])c1ccc(N/N=C/c2cccc(O)c2O)c(S(=O)(=O)N2CCOCC2)c1,3,-3,36,31,-12
O=C(Nc1nc(-c2ccccc2)cs1)c1cccnc1,-3,-13,0,13,-1
COc1ccc(CN(CCN(C)C)c2ccccn2)cc1,0,-3,4,11,-5
CC(=O)C1=C(c2ccccc2)NC(=O)NC1c1ccc(O)c(O)c1 (stereo not drawn),-6,-1,54*,40,17
CCOc1ccc(S(=O)(=O)N(CC(=O)N/N=C/c2ccc(-c3ccc([N+](=O)[O-])cc3)o2)c2ccccc2)cc1,22,-1,62*,7,22
COc1ccc(S(=O)(=O)N(C)CC(=O)NCCN2CCOCC2)cc1Cl,1,nt,nt,nt,-9
Cn1c2ccccc2c(=O)n2c(=O)c3ccccc3cc12,nt,-17,16,51*,nt
O=C(O)CC/C(=N/Nc1ncc(C(F)(F)F)cc1Cl)C(=O)O,-10,-3,53*,10,-1
CC(=O)Nc1ccc(S(=O)(=O)N(C)CC(=O)OCC(=O)Nc2cc(C)on2)cc1,-4,nt,nt,nt,1
O=[N+]([O-])c1cc(-c2ncccn2)c([N+](=O)[O-])s1,10,-3,51*,3,123*
CCOC(=O)c1c(C)oc2c1c(CN1CCN(CCO)CC1)c(O)c1ccccc12,29,-14,61*,48,33
CC(=O)Cn1cnc2c(sc3nc(C)cc(C)c32)c1=O,-5,-6,nt,nt,-2
CCN1CCN(C(=S)c2ccc(Br)cc2)CC1,-10,-2,5,8,59
CC(=O)N(C1=C(N)C(=O)c2ccccc2C1=O)C(C)C,8,-2,14,42,12
SMILES,HKDC1 inhibitor,Tb hexokinase,Diaphorase inh,G6PDH CS,PfG6PD inh
Oc1ccc(Cl)cc1C=Nc1ccccc1Br,2,-10,17,9,-7
O=[N+]([O-])c1cc(CN2CCOCC2)c2cccnc2c1O,1,16,45,55*,26
O=C(N/N=C/c1ccc(O)c([N+](=O)[O-])c1)C1CC1(c1ccccc1)c1ccccc1 (stereo not drawn),10,-31,72*,13,-6
CC(C)n1c2ccccc2c2nnc(SCC(=O)OCN3C(=O)c4ccccc4C3=O)nc21,17,-2,57*,-5,9
CCCCN(CC)C(=O)CSc1nc2c(sc(=S)n2-c2ccc(OCC)cc2)c(=O)[nH]1,-3,-3,72*,3,-20
CC(/C=C/c1ccco1)=N\NC(=O)CNc1ccc2ccccc2c1,13,-27,56*,3,40
O=[N+]([O-])c1cccc(N/N=C/c2cccc(O)c2O)c1,12,-13,52*,25,58
CCNc1ccc(Br)cc(C(=O)/C=C/c2ccc3c(c2)OCO3)c1=O,21,-9,59*,38,33
COc1ccccc1N1CCN(C(=O)c2ccc(COc3cccc4c3OC(C)(C)C4)cc2)CC1,-1,nt,nt,nt,21
O=C(c1ccccc1)N1CCN(C2c3cccc4cccc(c34)C2NS(=O)(=O)c2ccccc2)CC1 (stereo not drawn),-34,-8,34,7,-29
Cc1[nH]n(-c2ccccc2)c(=S)c1C=Nc1ccc([N+](=O)[O-])cc1,-9,-23,28,12,98*
OCc1ccnc2c(O)cccc12,2,14,48,59*,-1
CC1(C)CNc2cc(N)ccc2S1,8,-8,72*,18,26
CC(=O)NC(c1ccco1)c1ccc2cccnc2c1O (stereo not drawn),-13,7,53*,42,-22
Cc1ccc[n+](C2C(c3ccc([N+](=O)[O-])cc3)C(C#N)=C([S-])NC2(O)C2CC2)c1 (stereo not drawn),-3,-8,2,1,30
COc1ccc2[nH]c(=O)c(CN(C3CCCCC3)C(c3nnnn3Cc3ccco3)C(C)C)cc2c1 (stereo not drawn),37*,1,28,-2,88*
O=C1c2cccc3c(N4CCCCC4)ccc(c23)C(=O)N1c1ccccc1O,0,-6,61*,9,-1
CN(CCCNC(=O)C1CCN(S(=O)(=O)c2cccc3nsnc23)CC1)Cc1ccccc1,4,58*,16,4,-11
O=[N+]([O-])c1ccc(Cl)c(C2Nc3cccc4cccc(c34)N2)c1,15,-2,57*,7,24
Cc1c([N+](=O)[O-])cc(N2C(=O)C=CC2=O)cc1[N+](=O)[O-],-6,nt,nt,nt,101*
COc1ccc(C2NC(=O)NC3=C2CCc2ccccc23)cc1 (stereo not drawn),25,-1,74*,18,7
C(=Cc1c[nH]c2ccccc12)c1ccc2ccccc2n1,4,nt,nt,nt,46
Cc1cc(C)nc(SCc2cnc(C)nc2N)n1,-4,-5,0,2,-20
COc1ccc2cc(/C=N/NC(=O)c3ccc(CN(c4ccc(C)c(C)c4)S(C)(=O)=O)cc3)c(Cl)nc2c1,-6,-22,7,-34,0
O=C1C=CC(=O)N1Cc1ccncc1,-2,nt,nt,nt,4
COCCCn1c(=N)c(C(N)=S)cc2c(=O)n3cccc(C)c3nc21,-3,nt,nt,nt,40

# Bioassay records deposited in PubChem BioAssay by several laboratories.
